According to ChEMBL document CHEMBL4477209, “Indole-2-carboxamide-based MmpL3 Inhibitors Show Exceptional Antitubercular Activity in an Animal Model of Tuberculosis Infection” (J Med Chem, 2016):
Calls of active or inactive are those of the source. The rule behind the calls is not given here.

How the values were obtained:
[1] = Stability in human hepatocytes assessed as compound remaining at 1 uM after 2 hrs; type: ADME, cell-based, Hepatocyte; conditions: read-out: Stability
Outline: (§1)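 Hepatocytes from human, mouse, rat or dog incubated with 1 μM starting concentration for 2 h; percent of parent compound remaining.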

[2] = molecular target: T1, Nuclear receptor subfamily 1 group I member 2 (Homo sapiens, UniProt O75469); assay: Transactivation of PXR (unknown origin) assessed as upregulation of CYP3A4 at 0.1 to 1 microg/ml; type: ADME
T1 sequence (O75469 whole entry): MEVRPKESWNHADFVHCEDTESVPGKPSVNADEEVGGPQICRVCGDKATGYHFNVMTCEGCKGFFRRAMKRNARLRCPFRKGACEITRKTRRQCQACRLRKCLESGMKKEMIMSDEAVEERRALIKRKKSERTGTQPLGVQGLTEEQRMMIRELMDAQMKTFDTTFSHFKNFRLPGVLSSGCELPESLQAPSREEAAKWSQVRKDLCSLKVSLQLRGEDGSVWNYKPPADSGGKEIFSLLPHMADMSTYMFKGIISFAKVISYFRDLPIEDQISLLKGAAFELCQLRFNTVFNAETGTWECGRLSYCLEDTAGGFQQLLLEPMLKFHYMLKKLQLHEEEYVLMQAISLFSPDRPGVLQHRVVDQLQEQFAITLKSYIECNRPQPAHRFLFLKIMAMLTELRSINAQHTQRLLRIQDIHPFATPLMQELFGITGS
Outline: (§2)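 Nuclear receptor reporter-gene induction assay, with reporters coupled to PXR, CAR or AhR. Compound was tested at 0.1–1, 3 and 8 μg/mL. Positive controls were rifampin for PXR, CITCO for CAR and 3-methylcholanthrene for AhR.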

[3] = molecular target: Voltage-gated inwardly rectifying potassium channel KCNH2 (Homo sapiens, UniProt Q12809); assay: Inhibition of human ERG
[4] = molecular target: T2, Nuclear receptor subfamily 1 group I member 3 (Homo sapiens, UniProt Q14994); assay: Transactivation of CAR (unknown origin) assessed as upregulation of CYP2B6 at 0.1 to 1 microg/ml; type: ADME; outline: as §2
T2 sequence (Q14994 whole entry): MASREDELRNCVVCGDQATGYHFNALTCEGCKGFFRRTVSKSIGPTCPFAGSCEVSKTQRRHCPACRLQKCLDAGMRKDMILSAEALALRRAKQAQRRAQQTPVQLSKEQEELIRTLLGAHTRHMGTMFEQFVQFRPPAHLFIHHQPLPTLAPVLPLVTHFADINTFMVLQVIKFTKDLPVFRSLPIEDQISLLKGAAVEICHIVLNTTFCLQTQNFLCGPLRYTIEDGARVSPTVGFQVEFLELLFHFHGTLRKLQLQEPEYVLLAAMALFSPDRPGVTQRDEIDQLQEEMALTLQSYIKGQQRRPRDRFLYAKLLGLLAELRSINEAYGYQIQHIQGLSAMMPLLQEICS

[5] = Permeability across apical to basolateral side in human Caco2 cells; type: ADME, cell-based; conditions: Caco-2, read-out: permeability
[6] = tested on: Mycobacterium tuberculosis; assay: Antimycobacterial activity against Mycobacterium tuberculosis H37Rv assessed as growth inhibition at 0.5 times MIC after 7 to 14 days in presence of 0.0313 times MIC of rifampin by alamar blue assay based Bliss synergy model analysis; type: functional
Outline: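 Checkerboard of 2-fold dilutions, 4.0 to 0.0313 × MIC of each drug combined with rifampin. M. tuberculosis H37Rv at 1 × 10^4 CFU per well in 200 μL. Single-drug, blank and full-growth controls included. alamarBlue read-out, percent inhibition calculated. Bliss independence applied to wells below 1 × MIC; Δfaxy > 0 taken as synergy, < 0 as antagonism.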

[7] = tested on: Vero; assay: Cytotoxicity against african green monkey Vero cells; type: cell-based; conditions: Chlorocebus sabaeus
[8] = tested on: Mycobacterium tuberculosis; assay: Antimycobacterial activity against Mycobacterium tuberculosis H37Rv grown on serum isolated from 100 mg/kg, po treated BALB/c mouse for 30 to 120 mins assessed as reduction in bacterial growth followed by bacterial addition incubated for 7 days by alamar blue reagent based serum inhibition titration assay; type: functional, organism-based
Outline: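 Six-week-old female BALB/c mice (20 g) given one oral dose as suspension in 0.5% CMC in water; isoniazid 10 mg/kg as positive control, vehicle as negative. Serum collected at 30, 60 and 120 min, pooled from three mice per time point, 2-fold serially diluted. 10^4 CFU H37Rv added per well, 7 days at 37 °C. alamarBlue added for 16−18 h, fluorescence read at Ex544/Em590 and plotted against serum titration.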

[9] = Cmax in BALB/c mouse lung at 100 mg/kg administered via oral gavage after 0.25 to 24 hrs by LC-MS analysis; type: ADME, organism-based; design: dose 100 mg/kg, route oral
Outline: (§3)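 Female BALB/c mice (20 g), single oral gavage dose of 100 mg/kg. Cardiac blood and lungs taken at 0, 0.25, 0.5, 1, 2, 4, 8 and 24 h (n = 3 per time point). Plasma separated by centrifugation; lungs bead-beaten in water and supernatant recovered. Drug quantified by LC-MS/MS against an indole-2-carboxamide internal standard. Parameters derived by noncompartmental analysis.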

[10] = molecular target: Cytochrome P450 2C9 (Homo sapiens, UniProt P11712); assay: Inhibition of CYP2C9 (unknown origin); type: ADME
[11] = molecular target: Cytochrome P450 3A4 (Homo sapiens, UniProt P08684); assay: Inhibition of CYP3A4 (unknown origin); type: ADME
[12] = Cmax in BALB/c mouse plasma at 100 mg/kg administered via oral gavage after 0.25 to 24 hrs by LC-MS analysis; type: ADME, organism-based; design: dose 100 mg/kg, route oral; outline: as §3
[13] = Stability in human liver microsomes assessed as compound remaining at 3 uM after 1 hr; type: ADME, Microsome; conditions: read-out: Stability
Outline: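 Human liver microsomes incubated with 3 μM starting concentration for 1 h; percent of compound remaining.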

[14] = AUClast in BALB/c mouse plasma at 100 mg/kg administered via oral gavage after 0.25 to 24 hrs by LC-MS analysis; type: ADME, organism-based; design: dose 100 mg/kg, time 0.25-24 hr, route oral; outline: as §3
[15] = Stability in rat hepatocytes assessed as compound remaining at 1 uM after 2 hrs; type: ADME, cell-based, Hepatocyte; conditions: read-out: Stability; outline: as §1
[16] = tested on: Mycobacterium tuberculosis; assay: Antimycobacterial activity against Mycobacterium tuberculosis H37Rv infected in BALB/c mouse model assessed as reduction in CFU counts in lung at 100 mg/kg administered daily via oral gavage for 5 days per week measured after 14 days post dosage relative to control; type: functional
Outline: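 Female BALB/c mice, 4-6 weeks old, aerosol-infected with H37Rv (about 10^3 CFU); five mice taken on day 1 for lung implantation CFU. From day 1, 12.5, 25, 50 or 100 mg/kg in 0.5% carboxymethylcellulose by daily oral gavage, 5 days/week. Ethambutol 100 mg/kg as positive control, untreated infected mice as negative, 5 mice per group. Lung homogenates plated on 7H11 selective agar on days 14 and 28.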

[17] = molecular target: T2, Nuclear receptor subfamily 1 group I member 3; assay: Transactivation of CAR (unknown origin) assessed as upregulation of CYP2B6 at 3 to 8 microg/ml; type: ADME; outline: as §2
[18] = Mutagenicity in Salmonella typhimurium TA98 assessed as increase in ratio of revertant colonies at 5000 microg/plate in presence of S9 liver fraction relative to control; type: toxicity, subcellular; conditions: salmonella enterica subsp. enterica serovar typhimurium
Outline: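 Bacterial reverse mutation test in S. typhimurium TA98 with S9 liver fraction, at 500 and 5000 μg/plate. Revertant colony count expressed as a ratio to the DMSO solvent control; 2-aminoanthracene as positive control.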

[19] = Mutagenicity in Salmonella typhimurium TA98; type: toxicity; conditions: salmonella enterica subsp. enterica serovar typhimurium

Chain of Cytochrome P450 3A4 (P08684 whole entry): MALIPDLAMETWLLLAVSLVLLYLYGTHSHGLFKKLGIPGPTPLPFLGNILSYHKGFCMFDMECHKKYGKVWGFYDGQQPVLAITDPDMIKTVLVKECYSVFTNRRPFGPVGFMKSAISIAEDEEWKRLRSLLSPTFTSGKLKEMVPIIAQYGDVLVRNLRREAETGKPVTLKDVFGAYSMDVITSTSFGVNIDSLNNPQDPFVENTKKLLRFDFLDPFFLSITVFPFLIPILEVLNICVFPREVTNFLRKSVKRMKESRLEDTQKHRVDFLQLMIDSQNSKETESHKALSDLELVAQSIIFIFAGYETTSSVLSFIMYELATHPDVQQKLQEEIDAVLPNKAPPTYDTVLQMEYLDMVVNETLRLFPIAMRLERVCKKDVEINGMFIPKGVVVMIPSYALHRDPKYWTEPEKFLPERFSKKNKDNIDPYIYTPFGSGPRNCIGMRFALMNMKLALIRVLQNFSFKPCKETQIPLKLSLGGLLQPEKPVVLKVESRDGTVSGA
Chain of Voltage-gated inwardly rectifying potassium channel KCNH2 (Q12809 whole entry): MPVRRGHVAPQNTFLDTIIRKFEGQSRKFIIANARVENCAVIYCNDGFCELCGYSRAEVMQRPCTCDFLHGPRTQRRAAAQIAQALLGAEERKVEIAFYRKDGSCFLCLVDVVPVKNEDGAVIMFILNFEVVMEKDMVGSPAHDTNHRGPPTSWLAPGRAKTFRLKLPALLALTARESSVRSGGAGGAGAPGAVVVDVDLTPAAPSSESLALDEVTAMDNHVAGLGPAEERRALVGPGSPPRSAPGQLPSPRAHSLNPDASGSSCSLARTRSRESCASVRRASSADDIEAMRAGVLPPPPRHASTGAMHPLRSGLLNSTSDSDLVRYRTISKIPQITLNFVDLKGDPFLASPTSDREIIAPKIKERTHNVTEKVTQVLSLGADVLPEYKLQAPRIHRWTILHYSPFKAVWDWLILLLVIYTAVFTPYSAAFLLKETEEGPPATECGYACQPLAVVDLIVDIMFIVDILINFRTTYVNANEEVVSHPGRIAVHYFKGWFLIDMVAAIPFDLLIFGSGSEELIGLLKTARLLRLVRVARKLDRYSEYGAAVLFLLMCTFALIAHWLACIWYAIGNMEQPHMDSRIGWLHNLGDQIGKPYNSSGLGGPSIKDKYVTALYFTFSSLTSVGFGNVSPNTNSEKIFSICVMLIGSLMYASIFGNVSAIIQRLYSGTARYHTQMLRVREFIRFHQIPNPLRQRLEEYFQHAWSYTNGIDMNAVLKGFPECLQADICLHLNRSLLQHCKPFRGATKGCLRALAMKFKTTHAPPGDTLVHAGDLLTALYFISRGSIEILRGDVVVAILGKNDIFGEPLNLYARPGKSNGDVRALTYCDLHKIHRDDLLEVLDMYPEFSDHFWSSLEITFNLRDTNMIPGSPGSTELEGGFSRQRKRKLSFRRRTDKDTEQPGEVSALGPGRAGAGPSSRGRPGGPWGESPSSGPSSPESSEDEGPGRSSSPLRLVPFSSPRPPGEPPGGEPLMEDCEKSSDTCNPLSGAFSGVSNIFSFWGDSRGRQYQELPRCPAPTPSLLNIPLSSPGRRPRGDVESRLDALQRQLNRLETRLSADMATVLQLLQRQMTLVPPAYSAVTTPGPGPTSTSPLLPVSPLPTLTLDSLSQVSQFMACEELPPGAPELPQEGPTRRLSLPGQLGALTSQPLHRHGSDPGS
Chain of Cytochrome P450 2C9 (P11712 whole entry): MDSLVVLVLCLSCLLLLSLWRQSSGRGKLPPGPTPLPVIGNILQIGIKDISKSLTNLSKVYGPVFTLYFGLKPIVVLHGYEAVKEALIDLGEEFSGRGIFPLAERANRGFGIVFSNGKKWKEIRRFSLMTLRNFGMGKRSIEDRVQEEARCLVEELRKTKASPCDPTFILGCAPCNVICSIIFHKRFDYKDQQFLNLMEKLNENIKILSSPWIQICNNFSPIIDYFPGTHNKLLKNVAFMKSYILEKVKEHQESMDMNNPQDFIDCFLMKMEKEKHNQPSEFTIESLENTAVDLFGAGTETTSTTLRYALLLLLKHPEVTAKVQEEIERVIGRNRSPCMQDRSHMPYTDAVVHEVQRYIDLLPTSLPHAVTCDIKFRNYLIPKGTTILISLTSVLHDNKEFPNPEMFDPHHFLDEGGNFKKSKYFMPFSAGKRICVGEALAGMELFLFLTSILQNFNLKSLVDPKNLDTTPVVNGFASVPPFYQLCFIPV

C[C@@H]1[C@H]2C[C@@H](C[C@H]1NC(=O)c1cc3c(F)cc(F)cc3[nH]1)C2(C)C
remaining at 2 h, 1 µM [1]: 52% | Activity [2]: Not Active | IC50 [3]: > 30 µM | Activity [4]: Not Active | Papp A→B [5]: 0.19 ×10⁻⁶ cm/s | growth inhibition (GI) [6]: 99.2% | IC50 [7]: ≥ 192 µM | Activity [8]: Active | Cmax [9]: 3500 ng/g | inhibition (INH) [10]: -5.2% | inhibition (INH) [11]: -6.7% | Cmax [12]: 1710 ng/mL | remaining at 1 h, 3 µM [13]: 69.5% | AUC(0-t) [14]: 18900 ng·h/mL | remaining at 2 h, 1 µM [15]: 0.7% | Activity [16]: 1.71 log10CFU | Activity [17]: Active | fold change (FC) [18]: 2 | Activity [19]: Non-Toxic
